Assay results: ChEMBL document CHEMBL1123930, “Structure-activity relationships among di- and tetramine disulfides related to benextramine” (1987)
Calls of active or inactive are those of the source. The rule behind the calls is not given here.

Experiments:
Type in all cases: functional
[1] = target: Adrenergic receptor alpha (Rattus norvegicus) (UniProt P15823+P23944+P43140+P22086+P19328+P22909); experiment: Irreversible inhibition against Norepinephrine (NE)-induced response in rat vas deferens with benextramine (BHC) as standard at a concentration of 2 x 10e-5 M
In short: (§1)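 Rat vas deferens tissues were held at 32 °C under 95% O2/5% CO2 at 0.50 g loading tension, with contractions recorded by force transducer. After 1 h equilibration and a medium change, antagonist was incubated for 30 min, then drained and washed out for 30 min. Cumulative NE concentration-response curves followed. The fall in maximal response, as percent of control, is reported as mean ± SEM of five experiments.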

[2] = species: Rattus norvegicus; experiment: Irreversible inhibition against Norepinephrine (NE)-induced response in rat vas deferens with benextramine (BHC) as standard at a concentration of 6 x 10e-6 M; in short: as §1
[3] = species: Rattus norvegicus; experiment: Irreversible inhibition against Norepinephrine (NE)-induced response in rat vas deferens with benextramine (BHC) as standard at a concentration of 2 x 10e-5 M; Inactive; in short: as §1
[4] = species: Rattus norvegicus; experiment: Irreversible inhibition against Norepinephrine (NE)-induced response in rat vas deferens with benextramine (BHC) as standard at a concentration of 10e-4 M; in short: as §1
[5] = species: Rattus norvegicus; experiment: Irreversible inhibition against Norepinephrine (NE)-induced response in rat vas deferens with benextramine (BHC) as standard at a concentration of 10e-4 M; Inactive; in short: as §1

## c1ccc2c(c1)CCN2CCCCCCNCCSSCCNCCCCCCN1CCc2ccccc21
[1]
  inhibition: 37%

## C(CCCN1CCCCC1)CCNCCSSCCNCCCCCCN1CCCCC1
[1]
  inhibition: 100%
[2]
  inhibition at 6 µM: 56%

## c1ccc(CNCCCCCCOCCSSCCOCCCCCCNCc2ccccc2)cc1
[1]
  inhibition: 32%

## c1ccc(CCNCCCCCCNCCSSCCNCCCCCCNCCc2ccccc2)cc1
[3]
  inhibition: inactive
[4]
  inhibition at 100 µM: 32%

## COc1cc(C(O)CNCCCCCCNCCSSCCNCCCCCCNCC(O)c2cc(OC)c(OC)c(OC)c2)cc(OC)c1OC (stereo not given)
[1]
  inhibition: 98%

## COc1cccc(C(O)CNCCCCCCNCCSSCCNCCCCCCNCC(O)c2cccc(OC)c2)c1 (stereo not given)
[1]
  inhibition: 91%

## c1ccc2c(c1)CCN(CCCCCCNCCSSCCNCCCCCCN1CCc3ccccc3C1)C2
[3]
  inhibition: inactive
[4]
  inhibition at 100 µM: 66%

## CC(C)(C)NCCSSCCNC(C)(C)C
[3]
  inhibition: inactive
[5]
  inhibition: inactive

## CCN(CC)CCSSCCN(CC)CC
[3]
  inhibition: inactive
[5]
  inhibition: inactive

## NC(CCCCCNCCSSCCNCCCCCC(N)Cc1ccccc1)Cc1ccccc1 (stereo not given)
[1]
  inhibition: 57%

## COc1ccccc1C(O)CNCCCCCCNCCSSCCNCCCCCCNCC(O)c1ccccc1OC (stereo not given)
[1]
  inhibition: 82%

## COc1ccccc1COCCCCCCNCCSSCCNCCCCCCOCc1ccccc1OC
[1]
  inhibition: 58%

## CN(CCCCCCN1CCCC1)CCSSCCN(C)CCCCCCN1CCCC1
[1]
  inhibition: 41%

## c1cc2c(cc1COCCCCCCNCCSSCCNCCCCCCOCc1ccc3c(c1)OCO3)OCO2
[3]
  inhibition: inactive
[4]
  inhibition at 100 µM: 45%

## C(CCCN1CCCC1)CCNCCSSCCNCCCCCCN1CCCC1
[1]
  inhibition: 98%

## Cn1ccc(CNCCCCCCNCCSSCCNCCCCCCNCc2ccn(C)c2)c1
[1]
  inhibition: 100%
[2]
  inhibition at 6 µM: 54%

## c1csc(CNCCCCCCNCCSSCCNCCCCCCNCc2cccs2)c1
[1]
  inhibition: 70%

## Oc1ccc(C(O)CNCCCCCCNCCSSCCNCCCCCCNCC(O)c2ccc(O)c(O)c2)cc1O (stereo not given)
[1]
  inhibition: 92%

## CN(CCCCCCNCc1ccccc1N)CCSSCCN(C)CCCCCCNCc1ccccc1N
[3]
  inhibition: inactive
[4]
  inhibition at 100 µM: 38%

## Nc1ccccc1CNCCCCCCNCCSSCCNCCCCCCNCc1ccccc1N
[1]
  inhibition: 79%

## c1ccc2c(c1)OC[C@H](CNCCCCCCNCCSSCCNCCCCCCNC[C@H]1COc3ccccc3O1)O2
[3]
  inhibition: inactive
[4]
  inhibition at 100 µM: 79%

## c1ccc2c(c1)CN(CCCCCCNCCSSCCNCCCCCCN1CNc3ccccc3C1)CN2
[1]
  inhibition: 89%

## O=C(Cc1ccccc1)NCCCCCCNCCSSCCNCCCCCCNC(=O)Cc1ccccc1
[1]
  inhibition: 44%

## CN(CCCCCCN1CNc2ccccc2C1)CCSSCCN(C)CCCCCCN1CNc2ccccc2C1
[3]
  inhibition: inactive
[4]
  inhibition at 100 µM: 6%

## c1ccc2c(c1)OC[C@@H](CNCCCCCCNCCSSCCNCCCCCCNC[C@@H]1COc3ccccc3O1)O2
[3]
  inhibition: inactive
[4]
  inhibition at 100 µM: 68%

## OC(CNCCCCCCNCCSSCCNCCCCCCNCC(O)c1ccc2c(c1)OCO2)c1ccc2c(c1)OCO2 (stereo not given)
[1]
  inhibition: 43%

## c1ccc(COCCCCCCNCCSSCCNCCCCCCOCc2ccccc2)cc1
[1]
  inhibition: 60%

## c1ccc2c(c1)CN(CCCCCCNCCSSCCNCCCCCCN1COc3ccccc3C1)CO2
[3]
  inhibition: inactive
[4]
  inhibition at 100 µM: 34%

## OC(CNCCCCCCNCCSSCCNCCCCCCNCC(O)c1ccccc1)c1ccccc1 (stereo not given)
[4]
  inhibition at 100 µM: 40%
[1]
  inhibition: 13%

## C1CCN(CCSSCCN2CCCCC2)CC1
[3]
  inhibition: inactive
[5]
  inhibition: inactive

## Nc1ccccc1C(=O)NCCCCCCNCCSSCCNCCCCCCNC(=O)c1ccccc1N
[3]
  inhibition: inactive
[4]
  inhibition at 100 µM: 55%

## c1ccc2c(c1)OCC(CNCCCCCCNCCSSCCNCCCCCCNCC1COc3ccccc3O1)O2 (stereo not given)
[3]
  inhibition: inactive
[4]
  inhibition at 100 µM: 53%

## c1coc(CNCCCCCCNCCSSCCNCCCCCCNCc2ccco2)c1
[1]
  inhibition: 100%
[2]
  inhibition at 6 µM: 79%

## COc1ccc(C(O)CNCCCCCCNCCSSCCNCCCCCCNCC(O)c2ccc(OC)cc2)cc1 (stereo not given)
[1]
  inhibition: 81%

## COc1ccc(C(O)CNCCCCCCNCCSSCCNCCCCCCNCC(O)c2ccc(OC)c(OC)c2)cc1OC (stereo not given)
[1]
  inhibition: 87%

## c1ccc(CNCCSSCCNCc2ccccc2)cc1
[4]
  inhibition at 100 µM: 48%
[1]
  inhibition: 12%

## c1ccc2c(CNCCCCCCNCCSSCCNCCCCCCNCc3c[nH]c4ccccc34)c[nH]c2c1
[3]
  inhibition: inactive
[4]
  inhibition at 100 µM: 46%

## CN(CCCCCCN1CCCCC1)CCSSCCN(C)CCCCCCN1CCCCC1
[1]
  inhibition: 34%

## COc1ccccc1CNCCCCCCOCCSSCCOCCCCCCNCc1ccccc1OC
[1]
  inhibition: 36%

## COc1ccccc1CNCCCCCCNCCSSCCNCCCCCCNCc1ccccc1OC [BENEXTRAMINE]
[1]
  inhibition: 100%
[2]
  inhibition at 6 µM: 35%
